# A selection: hits, their analogues and other compounds. The true share with any hit is near 1.5%.
# CCR6 antagonist – CCR6 receptor antagonists, primary screen, cell-based, CHO-K1, luminescence, beta-arrestin, uHTS; CHO-K1 CCR6 PathHunter beta-arrestin, CCL20-stimulated; inhibition, % at 20 µM; 340,000 tested, 0.49% active;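 active means compounds whose inhibition of the agonist-driven luminescence signal at 20 µM reaches about 50%, limit read from the data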;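 further: cells stimulated with CCL20 at 14 nM final; plate controls were DMSO with CCL20 for no effect and DMSO without agonist for full effect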
# APJ antagonist – antagonists of human apelin receptor APJ, primary screen, CHO-K1 cells, beta-arrestin complementation, luminescence; inhibition, % at 20 µM; AID 2521, 2010; P35414; 330,000 tested, 0.32% active;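 active means inhibition above about 40% at 20 µM, limit read from the data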;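 further: cells challenged with 10 nM apelin-13 agonist together with compound; plate controls were apelin-13 plus DMSO wells for no effect and DMSO wells lacking apelin-13 for full effect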
# Target sequence (P35414 whole entry, looked up): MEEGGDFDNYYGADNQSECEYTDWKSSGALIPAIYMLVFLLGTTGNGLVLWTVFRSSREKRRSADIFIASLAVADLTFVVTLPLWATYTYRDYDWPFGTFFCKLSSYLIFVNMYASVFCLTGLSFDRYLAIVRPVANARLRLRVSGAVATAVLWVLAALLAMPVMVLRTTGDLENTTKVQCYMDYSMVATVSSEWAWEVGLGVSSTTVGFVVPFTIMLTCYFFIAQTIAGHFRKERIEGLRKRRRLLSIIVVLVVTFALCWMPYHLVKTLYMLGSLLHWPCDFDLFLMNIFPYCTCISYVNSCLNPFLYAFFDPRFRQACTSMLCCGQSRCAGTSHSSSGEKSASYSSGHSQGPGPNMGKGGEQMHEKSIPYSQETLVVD
# APJ agonist – agonists of human apelin receptor APJ, primary screen, CHO-K1 cells, PathHunter beta-arrestin, luminescence | 330,000 tested, 0.11% active | P35414 | activation, % at 20 µM | 0% DMSO wells, 100% apelin;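 active means activation more than six SD over the plate average, tested at 20 µM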;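 further: 0% = DMSO alone and 100% = apelin-13 at 10 nM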
#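 Test system: CHO-K1 APJ beta-arrestin complementation cell line. Amount: cell density 1000 per well. Controls: DMSO negative, 10 nM Apelin-13 positive. Signal: luminescent beta-gal fragment complementation, chemiluminescent substrate. Read-out basis: agonist-driven arrestin binding to APJ. Timing: compound stimulation 90 min at 25 °C, detection 60 min.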
# EBI2 antag – EBI2 receptor antagonists, beta-arrestin recruitment, primary screen, cell-based, luminescence, 7a,25-OHC stimulation, uHTS; inhibition, % at 5 µM; 7a,25-OHC stimulated; 360,000 tested, 0.81% active; in the data active means inhibition above about 38%;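 further: enzyme fragment complementation signal reports receptor beta-arrestin coupling in cells; 0% = agonist plus DMSO wells and 100% = wells without agonist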
# CXCR6 block – CXCR6 receptor inhibitors, primary screen, cell-based, beta-arrestin, luminescence, CHO-K1 PathHunter, 1536-well | C-X-C chemokine receptor type 6 (Homo sapiens), O00574 | inhibition, % at 20 µM | 360,000 tested, 0.36% active; in the data active means inhibition above about 34%, passing the limit was not always enough;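 further: antagonist mode with CXCL16 agonist at 10 nM final; 0% = 10 nM CXCL16 with DMSO and 100% = unstimulated wells without agonist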
# EBI2 antag conf – EBI2 antagonist hit retest, beta-arrestin, confirmation, cell-based, single concentration, luminescence, 7a,25-OHC stimulation; shares compounds with EBI2 antag; 7a,25-OHC antagonism; inhibition, % at 5 µM; 2,400 tested, 29% active;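 active means inhibition of at least 50%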
# EBI2 agonist – EBI2 agonist activity of antagonist hits, confirmation, counter-screen for EBI2 antagonist project, cell-based, single concentration, agonist mode, luminescence; shares compounds with EBI2 antag; 2,400 tested, under 10 active; EBI2-expressing cells, 60 min; 0% vehicle, 100% 7α,25-dihydroxycholesterol control; activation, % at 5 µM; AID 652000, 2013;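 active means activation of at least 50%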
# bGal counter – E. coli beta-galactosidase enzyme inhibition, confirmation, counter-screen for EBI2 antagonist project, biochemical, luminescence, single concentration; shares compounds with EBI2 antag; purified beta-galactosidase, luminescent Galacton Star, 15 min; inhibition, % at 5 µM; 2,400 tested, 1% active; AID 652176, 2013;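 active means replicate-average signal at least 3 plate SD below neutral wells, shown as high inhibition, flagging enzyme-inhibiting false positives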;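 further: 0% = DMSO wells with enzyme and 100% = wells lacking enzyme; higher means stronger loss of beta-gal luminescence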
# * marks the source's active call; other numbers are inactive results; x = no result given.
SMILES,CCR6 antagonist,APJ antagonist,APJ agonist,EBI2 antag,CXCR6 block,EBI2 antag conf,EBI2 agonist,bGal counter
COC(=O)c1sccc1NC(=O)c1ccc(C(C)C)cc1,18,-3,-2,8,14,x,x,x
Cc1cccc(CSc2nc3nc(C)cc(C)n3n2)c1,0,10,-2,-5,2,x,x,x
Oc1cccc(-c2nc3c4c(ncn3n2)-c2ccccc2CC42CCCC2)c1,-8,-19,0,47*,-8,31,2,9
COc1ccc(OC)c(NC(=O)CCN2CCN(C/C=C/c3ccccc3)CC2)c1,9,-4,-2,-3,-2,x,x,x
CN(C)c1ccnc2sc3c(NCC(O)CO)ncnc3c12 (configuration not stated),-1,5,-1,0,2,x,x,x
c1ccc(CNc2nc(NCC3CC3)nc3cc(-c4ccccc4)sc23)cc1,x,x,x,63*,6,48,-1,-8
Cc1ccc(C(=O)N2CCC3CC2c2cc(-c4ccc5c(c4)OCO5)ccc23)cc1 (configuration not stated),23,x,x,10,3,x,x,x
Cc1occc1-c1nnc(SCC(=O)NCCc2ccccc2)n1C(C)c1ccccc1 (configuration not stated),12,-9,2,51*,6,27,-2,-11
CCCCNS(=O)(=O)c1ccc(Br)cc1N1CCC[C@H]1CO,35,x,x,4,5,x,x,x
CCCOC(=O)c1ccc(NC(=O)CSC2=Nc3ccccc3C3CC=NN23)cc1 (configuration not stated),2,6,-3,40*,11,5,0,-10
CC(=O)N1c2ccc(S(=O)(=O)NCC3CCC(C(=O)NCc4ccc(C)cc4)CC3)cc2CC1C (configuration not stated),16,9,7,57*,1,46,0,7
Cc1cc(S(=O)(=O)N(Cc2ccc(C(C)(C)C)cc2)Cc2cccs2)ccc1-n1cnnn1,7,2,-4,48*,8,22,1,5
COc1cc(C#Cc2c(-c3cncn3C)n(C)c3ccc(-c4cc(OC)c(OC)c(OC)c4)cc23)cc(OC)c1,-5,9,-2,50*,5,9,1,5
COc1cccc(CN2CCN(C(=O)c3ccc(-c4ccccc4)cc3)CC2)c1OC,8,0,-4,65*,-2,44,0,10
O=C(c1cc2cc(Cl)ccc2[nH]1)N1CCN(c2ccc(F)cc2)CC1,-7,-14,1,84*,-2,75*,-1,-12
C(=C\c1nccc2c1[nH]c1ccccc12)/c1ccccc1,-20,6,0,55*,-10,35,2,-2
C=CCn1c(C)c(C(C)=O)c(N2CCN(C(c3ccccc3)c3ccccc3)CC2)nc1=S,23,20,-2,54*,13,24,1,3
O=C(CSc1nnc(-c2ccc(O)cc2)n1Cc1ccccc1)NNC(=O)c1ccc(Br)cc1,2,-6,-3,89*,2,87*,-1,-7
COc1ccc(N2CCN(C(=O)c3cc4cc(Cl)ccc4[nH]3)CC2)cc1,-4,-25,0,75*,-8,59*,2,6
O=C(Cn1cc2c(n1)CCCCC2)Nc1ccccc1Br,2,9,-5,-12,6,x,x,x
CCCCCCSc1ccc(-c2nc3ccc(C)cn3c2NCc2ccccc2)cc1OC,43,-3,-9,72*,20,44,1,2
CC(CCc1ccccc1)NCc1ccc(Cl)cc1Cl (configuration not stated),10,7,-1,62*,-4,32,1,2
CCCCNC(=O)C[C@@H]1C[C@@]2(C(=O)OC)CC(C)(C)CC=C2N(Cc2ccc3c(c2)OCO3)C1=O,x,x,x,11,x,x,x,x
Cc1cc(C(=O)NCC(=O)OCC(=O)NCC2CCCO2)ccc1[N+](=O)[O-] (configuration not stated),11,4,-5,-10,7,x,x,x
COc1ccc(F)cc1-c1cc(NC=O)c2ncc(-c3cccc(C(F)(F)F)c3)n2c1,x,x,x,18,4,x,x,x
SMILES,CCR6 antagonist,APJ antagonist,APJ agonist,EBI2 antag,CXCR6 block,EBI2 antag conf,EBI2 agonist,bGal counter
COc1ccccc1N1CCN(C(=O)c2cc(C)on2)CC1,-9,-7,-2,-17,-3,x,x,x
C[C@@H](C(=O)Nc1ccc2ccccc2c1)[C@H]1C[C@]1(C)[C@H](NC(=O)c1cnccn1)c1ccccc1,2,-4,-1,10,4,x,x,x
Cn1nnc2cc(NC(=O)Nc3cccc(C(F)(F)F)c3)ccc21,-2,-1,-1,6,-8,x,x,x
Cc1nc(CSc2ccc(Cl)cc2)cc(NCc2ccccc2)n1,11,5,-1,47*,-4,20,0,-1
C#Cc1ccc(CN2CCC(C(=O)Nc3ccc(Oc4ccccc4)nc3)CC2)cc1,13,17,-3,28,-2,x,x,x
Nc1c(N)c2ccccc2oc1=O,8,6,-1,-13,-1,x,x,x
CSc1ccc(S(=O)(=O)NCC(=O)OCC(=O)N2CCC(C)CC2)cc1[N+](=O)[O-],-5,15,-1,-3,-8,x,x,x
c1ccc(-c2cc3nc(NCC4CC4)nc(NCC4CCCCC4)c3s2)cc1,x,x,x,56*,8,38,2,5
CC(C)OCCCNC(=O)c1c(N)n(/N=C/c2ccccn2)c2nc3ccccc3nc12,-27,0,-5,48*,-1,21,0,-9
COc1ccc(NC(=O)c2ccc(COCC(F)(F)C(F)F)cc2)cc1,16,-10,-2,44*,-6,21,0,-17
